# Laboratory results as given in PubChem BioAssay.
# Calls of active or inactive are those of the source.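 Rule for the calls, unless noted: active = Her2 level under about 52% in both replicate screens, with viability over 70% of control (limit read from the data); inconclusive = Her2 under the limit in one screen only, or viability under 70%; inactive = Her2 level above the set limit.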
# What was measured:
# [1] = reducers of endogenous Her2 protein level, primary screen, SKBR3 breast tumor cells, AlphaScreen, ATP viability (AID 461); conditions: 18-24 h, measured here: SKBR3 viability, ATP luminescence, at 10 µM;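 for Her2 level: lower value means less Her2 protein in the cells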;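 for viability: percent of carrier control wells set as 100% viability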
# [2] = molecular target: Receptor tyrosine-protein kinase erbB-2 (Homo sapiens) (UniProt P04626); experiment: as above; conditions: 18-24 h, at 10 µM, stronger effect = lower value
# Receptor tyrosine-protein kinase erbB-2 (Homo sapiens), sequence (P04626 whole entry, looked up): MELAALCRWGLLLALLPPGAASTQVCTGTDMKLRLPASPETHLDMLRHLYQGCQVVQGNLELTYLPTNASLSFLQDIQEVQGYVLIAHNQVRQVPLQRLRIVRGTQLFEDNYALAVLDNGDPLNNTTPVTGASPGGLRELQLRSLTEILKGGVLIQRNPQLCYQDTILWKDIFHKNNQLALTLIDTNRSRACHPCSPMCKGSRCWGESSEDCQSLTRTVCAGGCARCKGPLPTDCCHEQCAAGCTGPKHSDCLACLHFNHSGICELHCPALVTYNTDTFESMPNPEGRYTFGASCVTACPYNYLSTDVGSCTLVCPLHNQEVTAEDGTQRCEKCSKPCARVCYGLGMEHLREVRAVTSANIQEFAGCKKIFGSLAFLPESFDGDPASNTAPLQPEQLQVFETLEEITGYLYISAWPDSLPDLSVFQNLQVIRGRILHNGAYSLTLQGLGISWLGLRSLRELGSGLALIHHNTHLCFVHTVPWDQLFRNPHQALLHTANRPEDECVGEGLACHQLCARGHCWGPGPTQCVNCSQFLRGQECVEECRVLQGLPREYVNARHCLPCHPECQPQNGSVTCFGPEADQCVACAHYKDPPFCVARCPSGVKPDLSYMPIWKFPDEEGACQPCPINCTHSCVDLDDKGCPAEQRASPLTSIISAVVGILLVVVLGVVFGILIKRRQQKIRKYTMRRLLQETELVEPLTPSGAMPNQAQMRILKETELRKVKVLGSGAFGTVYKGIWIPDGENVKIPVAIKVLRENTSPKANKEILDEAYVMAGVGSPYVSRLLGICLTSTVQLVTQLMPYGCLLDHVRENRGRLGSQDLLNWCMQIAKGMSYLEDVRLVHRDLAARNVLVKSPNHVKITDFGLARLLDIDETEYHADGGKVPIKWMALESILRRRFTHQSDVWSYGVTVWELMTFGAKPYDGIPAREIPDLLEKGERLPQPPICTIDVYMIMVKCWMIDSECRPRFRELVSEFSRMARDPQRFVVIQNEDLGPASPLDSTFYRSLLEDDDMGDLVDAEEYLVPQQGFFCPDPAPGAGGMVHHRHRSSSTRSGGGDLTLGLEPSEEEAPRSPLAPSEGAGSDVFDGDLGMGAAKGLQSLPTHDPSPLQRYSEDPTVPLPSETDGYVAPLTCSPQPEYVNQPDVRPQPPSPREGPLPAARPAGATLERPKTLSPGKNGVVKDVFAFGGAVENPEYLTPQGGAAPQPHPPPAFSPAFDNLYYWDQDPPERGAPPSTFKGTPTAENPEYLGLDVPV
# [3] = SK-BR-3 cell growth inhibitors, pilot screen, 24 h, human (AID 572;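 active = viability at or below 10% of carrier control in both of two separate runs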;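 note: compound exposure lasted between 18 and 24 h rather than exactly 24 h; 100% = carrier-treated control wells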); conditions: SK-BR-3 viability, CellTiter-Glo luminescence, at 10 µM, stronger effect = lower value
# [4] = HUVEC growth inhibition – cell-based, human, primary screen (AID 575;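 active = viability at or below 30% in both replicate assays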;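 note: 100% = median of untreated cell wells with 0.1% DMSO on each plate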); conditions: HUVEC proliferation, CellTiter-Glo luminescence, 72 h; at 10 µM; stronger effect = lower value
# How it was run: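 Test system: HUVEC primary cells. Quantity: 1250 endothelial cells in each well. Dosing: single-point 10 µM, DMSO 0.1% final. Incubation: 72 h treatment at 37 °C. Measured by: CTG luminescence. Control set: DMSO cell controls and MePR drug controls. Plate: collagen-coated 384-well format.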
# [5] = growth inhibitors of H69AR lung tumor, primary screen, human, duplicate replicates (AID 580;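 active = viability at or under a set limit in both replicates, limit being median viability minus 3 SD, cut at about 48% in these data, passing the limit was not always enough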;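 note: 100% = mean luminescence of untreated wells and 0% = no signal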); conditions: H69AR lung tumor cells viability, ATP luminescence, 72 h; at 10 µM; stronger effect = lower value
# [6] = reversal of MRP1-mediated doxorubicin resistance, pilot screen, H69AR cells, doxorubicin co-treatment (AID 601;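 active = viability loss from added drug above about 55%, and viability with drug at most 40%, in both replicates, limit read from the data, passing the limit was not always enough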); conditions: CellTiter-Glo, 72 h, at 10 µM; for differential viability (reversal): stronger effect = higher value
# [7] = 384-well plate pilot, post-Golgi transport modulator project, inhibition of yeast transport mutant growth (AID 636; in the data active = inhibition above about 31%); conditions: absorbance 615 nm, about 18 h, stronger effect = higher value
# [8] = growth suppression of yeast trafficking mutant, preliminary HTS, modulators of trafficking downstream of Golgi apparatus project, 1536-format plate, OD 615 nm (AID 637; in the data active = inhibition above about 30%); conditions: yeast transport mutant growth, absorbance 615 nm, 18 h; stronger effect = higher value
# [9] = H69AR cells + 2 uM doxorubicin, measured here: viability with 2 uM doxorubicin, stronger effect = lower value
# [10] = H69AR cells, compound alone cytotoxicity
Structure (SMILES),viability [1] [%],Her2 level [2],viability [3],viability [4],viability [5],differential viability (reversal) ([6]; H69AR cells + 2 uM doxorubicin),"viability [6, 9] [%]","viability [6, 10] [%]",inhibition [7],inhibition [8]
CCn1c(SCC(=O)Nc2ccccc2F)nc2c(c1=O)SC(C)C2 (stereo not given),116,86.5% (inactive),116% (inactive),96.4% (inactive),95.3% (inactive),11.5% (inactive),83.8,95.3,-6.03% (inactive),2.54% (inactive)
O=C(NCC(c1cccnc1)N1CCN(c2ccc(F)cc2)CC1)OCc1ccccc1 (stereo not given),101,66% (inactive),101% (inactive),85% (inactive),91.8% (inactive),-3.13% (inactive),95,91.8,-2.57% (inactive),32.9% (active)
O=C(N1CCN(c2ccccc2F)CC1)C12CC3CC(CC(C3)C1)C2,88.5,87.5% (inactive),88.5% (inactive),93.7% (inactive),89.9% (inactive),-8.84% (inactive),98.7,89.9,-5.6% (inactive),3.97% (inactive)
CCOc1cc(C2/C(=C(/O)c3ccc(OC(C)C)cc3)C(=O)C(=O)N2CCCOC)ccc1O (stereo not given),91.5,83.5% (inactive),91.5% (inactive),103% (inactive),99.1% (inactive),1.7% (inactive),97.4,99.1,1.82% (inactive),3.17% (inactive)
CCOC(=O)N1CCN(c2cc3[nH]c(=S)[nH]c3cc2F)CC1,112,83% (inactive),112% (inactive),100% (inactive),89.7% (inactive),-6.7% (inactive),96.4,89.7,-7.2% (inactive),-2.58% (inactive)
COc1ccccc1CCNC(=O)C1CCCO1 (stereo not given),108,97% (inactive),108% (inactive),92.1% (inactive),98.9% (inactive),7.17% (inactive),91.7,98.9,-6.18% (inactive),-11.3% (inactive)
CC(C)CCNC(=O)NC(=O)CSc1nnc(-c2ccccc2F)n1N,94,108% (inactive),94% (inactive),99.9% (inactive),98.1% (inactive),6.23% (inactive),91.9,98.1,8.03% (inactive),14.8% (inactive)
Cn1c(=O)[nH]c(=O)c2c1nc(N1CCCCCC1)n2CCCSc1nc2ccccc2o1,84.5,80% (inactive),84.5% (inactive),66.4% (inactive),80.7% (inactive),37% (inactive),43.7,80.7,-5.68% (inactive),3.97% (inactive)
CCc1nc(N[C@@H](Cc2c[nH]c3ccccc23)C(=O)O)c2oc3ccccc3c2n1,100,81% (inactive),100% (inactive),71.7% (inactive),82.1% (inactive),-14.6% (inactive),96.7,82.1,-5.07% (inactive),-3.44% (inactive)
COc1cc(C(N)=O)ccc1OCc1ccccc1,86,83.5% (inactive),86% (inactive),91.6% (inactive),98.7% (inactive),8% (inactive),90.8,98.7,-1.45% (inactive),-7.14% (inactive)
COc1ccc(CC(=O)Nc2ccc(OC)c(NC(=O)c3ccco3)c2)cc1,91,106% (inactive),91% (inactive),85.8% (inactive),81.9% (inactive),-9.55% (inactive),91.5,81.9,4% (inactive),-2.38% (inactive)
Cc1ccc(-c2nnc(SC(C)C#N)n2N)cc1 (stereo not given),108,83% (inactive),108% (inactive),88.5% (inactive),92.3% (inactive),9.2% (inactive),83.1,92.3,-5.68% (inactive),4.44% (inactive)
Cc1sc2nc(SCC(=O)N3CCN(CCO)CC3)n(-c3ccccc3)c(=O)c2c1C,118,99% (inactive),118% (inactive),78.3% (inactive),88.1% (inactive),0.935% (inactive),87.2,88.1,0.65% (inactive),-0.16% (inactive)
CN(C)c1cccc(C(=O)OCC(=O)NCc2ccco2)c1,102,86.5% (inactive),102% (inactive),87% (inactive),86.2% (inactive),7.69% (inactive),78.6,86.2,-4.81% (inactive),-2.22% (inactive)
O=C1c2ccccc2-c2nc3ncnn3c(-c3ccccc3)c21,93.5,105% (inactive),93.5% (inactive),103% (inactive),102% (inactive),8.68% (inactive),93.2,102,1.97% (inactive),-3.45% (inactive)
COc1ccc(C(=O)Nn2c(SCC(=O)NCC3CCCO3)nc3ccccc3c2=O)cc1 (stereo not given),92.5,95% (inactive),92.5% (inactive),76.8% (inactive),83.8% (inactive),9.29% (inactive),74.5,83.8,-6.53% (inactive),-0.81% (inactive)

Structure (SMILES),viability [1] [%],Her2 level [2],viability [3],viability [4],viability [5],differential viability (reversal) ([6]; H69AR cells + 2 uM doxorubicin),"viability [6, 9] [%]","viability [6, 10] [%]",inhibition [7],inhibition [8]
O=C(O)c1cccc(NC(=O)C2C3C=CC(C3)C2C(=O)OCC(F)(F)C(F)F)c1 (stereo not given),102,91.5% (inactive),102% (inactive),94% (inactive),89% (inactive),0.695% (inactive),88.3,89,-5.79% (inactive),-1.33% (inactive)
CCOC(=O)c1cc2ccc(OC)c(OC)c2c(=O)s1,98.5,94% (inactive),98.5% (inactive),83.9% (inactive),83.5% (inactive),-0.1% (inactive),83.6,83.5,0.78% (inactive),-7% (inactive)
Cc1c(/C(O)=C2/C(=O)C(=O)N(CCN3CCOCC3)C2c2cccs2)cnn1-c1ccccc1 (stereo not given),88,114% (inactive),88% (inactive),116% (inactive),96.2% (inactive),1.22% (inactive),95,96.2,-0.79% (inactive),0.16% (inactive)
Cc1nnc(SCC(=O)Nc2ccc3c(c2)OCCO3)n1CC1CCCO1 (stereo not given),102,88.5% (inactive),102% (inactive),91.8% (inactive),94% (inactive),3.46% (inactive),90.6,94,-5.14% (inactive),-3.33% (inactive)
O=C(COc1ccc2c(c1)OCO2)NC12CC3CC(CC(C3)C1)C2,89.5,93% (inactive),89.5% (inactive),75.2% (inactive),80.8% (inactive),-5.25% (inactive),86,80.8,-5.07% (inactive),-6.07% (inactive)
N#C[C@@H]1[C@@H]2C(=O)N(c3ccc4c(c3)OCCO4)C(=O)[C@@H]2C2c3ccccc3C=CN21 (stereo not given in full),84.5,72% (inactive),84.5% (inactive),95.8% (inactive),92.8% (inactive),-0.82% (inactive),93.6,92.8,-0.53% (inactive),-5.48% (inactive)
Cc1cc(S(=O)(=O)n2cnc3ccccc32)c(C)cc1Cl,86.5,120% (inactive),86.5% (inactive),99.1% (inactive),102% (inactive),9.41% (inactive),92.4,102,-3.42% (inactive),-3.97% (inactive)
COc1cc(C(Nc2ccc3c(c2)OCO3)C(=O)NC2CCCCC2)cc(OC)c1OC (stereo not given),74.5,75% (inactive),74.5% (inactive),94.2% (inactive),93% (inactive),-6.39% (inactive),99.4,93,-4.32% (inactive),7.94% (inactive)
Oc1ccc(N2CCN(C(c3cccnc3)c3nnnn3Cc3ccccc3)CC2)cc1 (stereo not given),85,92% (inactive),85% (inactive),83.5% (inactive),90.2% (inactive),-2.76% (inactive),92.9,90.2,-4.74% (inactive),-2% (inactive)
Cc1c(NC(=O)c2ccc(COc3ccc4ccccc4c3)o2)c(=O)n(-c2ccccc2)n1C,88.5,91% (inactive),88.5% (inactive),91.2% (inactive),99% (inactive),13.7% (inactive),85.3,99,-5.47% (inactive),-5.9% (inactive)
O=C(CN(Cc1cccs1)C(=O)CNS(=O)(=O)c1ccccc1)NCc1ccco1,98,96.5% (inactive),98% (inactive),101% (inactive),101% (inactive),12.7% (inactive),88,101,0.13% (inactive),-3.33% (inactive)
CC(=O)C1=C(C)OC(N)=C(C#N)C1c1ccncc1 (stereo not given),133,80.5% (inactive),133% (inactive),115% (inactive),93.2% (inactive),8.39% (inactive),84.8,93.2,-5.6% (inactive),5.41% (inactive)
Cc1cc(-c2ccccc2)nc2cc(C(N)=O)nn12,102,94% (inactive),102% (inactive),101% (inactive),96% (inactive),8.83% (inactive),87.1,96,-2.63% (inactive),1.61% (inactive)
O=C1COc2ccc(C(=O)COC(=O)CCc3ccc(S(=O)(=O)N4CCOCC4)cc3)cc2N1,105,98% (inactive),105% (inactive),80.3% (inactive),79% (inactive),-10.4% (inactive),89.4,79,2.69% (inactive),1.67% (inactive)
O=C(Cn1c(NCCO)nc2ccccc21)c1ccccc1,100,100% (inactive),100% (inactive),99.6% (inactive),104% (inactive),3.85% (inactive),101,104,-2.16% (inactive),2.7% (inactive)
